According to ChEMBL document CHEMBL1123440, “Mitomycin C analogues with increased metal complexing ability” (J Med Chem, 1986):

Columns and labels:
[1] = test system: P388; assay: (§1) Antitumor activity against P-388 leukemia in mice, activity is expressed as maximum effect (% T/C) = MST(median survival time) treated/ MST control in the presence of compound only; assay type: functional, Mus musculus
Outline: (§2)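 P388 ascites, 10⁶ cells implanted ip in female CDF1 mice. Six mice per dose of analogue, with 10 saline-injected controls. Each test group carried its own mitomycin C positive control, six mice per dose. Read-out is median survival time (MST). %T/C = MST treated/MST control × 100, taken at the optimal dose. MED is the dose giving %T/C 125. 30-day survivors were counted.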

[2] = Ratio value, Optimal dose / Minimum effective dose; assay type: functional
Outline: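 Therapeutic ratio from the P388 ip survival test in female CDF1 mice (10⁶ ascites cells). Calculated as optimal dose divided by minimum effective dose. The minimum effective dose is the dose giving %T/C 125.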

[3] = test system: P388; assay: Antitumor activity against P-388 leukemia in mice, activity is expressed as maximum effect (% T/C) = MST(median survival time) treated/ MST control in the present of Mitomycin C; assay type: functional, Mus musculus; outline: as §2
[4] = test system: P388; assay: Antitumor activity against P-388 leukemia in mice, activity is expressed as Optimal dose; assay type: functional, Mus musculus; outline: as §2
[5] = Partition coefficient (logP); assay type: physicochemical; conditions: octanol/water
Outline: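 Shake-flask distribution between n-octanol and water containing phosphate buffer at pH 7.4, run by the Hansch method.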

[6] = test system: P388; assay: Antitumor activity against P-388 leukemia in mice, activity is expressed as Minimum effective dose; assay type: functional; conditions: Mus musculus, read-out: MED; outline: as §2
[7] = organism: Mus musculus; assay: Compound was tested for antitumor activity against P-388 leukemia in mice, activity is expressed as Optimal dose; 3.2-4.8; assay type: functional
[8] = organism: Mus musculus; assay: Compound was tested for antitumor activity against P-388 leukemia in mice, activity is expressed as maximum effect (% T/C) = MST(median survival time) treated/ MST control in the presence of compound only; 132->344; assay type: functional; outline: as §2
[9] = organism: Mus musculus; assay: Compound was tested for antitumor activity against P-388 leukemia in mice, activity is expressed as maximum effect (% T/C) = MST(median survival time) treated/ MST control in the pr; assay type: functional; outline: as §2
[10] = organism: Mus musculus; assay: as §1; assay type: functional; outline: as §2

| SMILES | T/C [1] [%] | Ratio [2] | T/C [3] [%] | OD [4] [mg/kg] | logP [5] | minimal effective dose [6] [mg/kg] | OD [7] [mg/kg] | T/C [8] [%] | T/C [9] [%] | T/C [10] [%] |
| --- | --- | --- | --- | --- | --- | --- | --- | --- | --- | --- |
| CO[C@@]12C(COC(N)=O)C3=C(C(=O)C(C)=C(NCCNc4ccc([N+](=O)[O-])cn4)C3=O)N1CC1NC12 (stereo partly drawn) | 144 | 8 | 250 | 12.8 | 0.77 | 2.6 |  |  |  |  |
| CO[C@@]12C(COC(N)=O)C3=C(C(=O)C(C)=C(NC(CO)C(=O)O)C3=O)N1CC1NC12 (stereo partly drawn) | 138 |  | 263 | 25.6 |  | 6.4 |  |  |  |  |
| CO[C@@]12C(COC(N)=O)C3=C(C(=O)C(C)=C(N(CCN)CCN)C3=O)N1CC1NC12 (stereo partly drawn) | 129 | 8 | 276 | 25.6 |  | 3.2 |  |  |  |  |
| CO[C@@]12C(COC(N)=O)C3=C(C(=O)C(C)=C(NCCc4ccco4)C3=O)N1CC1NC12 (stereo partly drawn) | 328 | 16 | 156 | 25.6 |  | 1.6 |  |  |  |  |
| CO[C@@]12C(COC(N)=O)C3=C(C(=O)C(C)=C(NCCCN(CCO)CCO)C3=O)N1CC1NC12 (stereo partly drawn) | 137 | 1 | 279 | 25.6 | -0.36 | 25.6 |  |  |  |  |
| CO[C@@]12C(COC(N)=O)C3=C(C(=O)C(C)=C(NCCC(=O)O)C3=O)N1CC1NC12 (stereo partly drawn) | 133 |  | 194 | 25.6 |  | 25.6 |  |  |  |  |
| CO[C@@]12C(COC(N)=O)C3=C(C(=O)C(C)=C(NCCCN)C3=O)N1CC1NC12 (stereo partly drawn) | 147 | 4 | 279 | 25.6 | -1.3 | 6.4 |  |  |  |  |
| CO[C@@]12[C@H](COC(N)=O)C3=C(C(=O)C(C)=C(N)C3=O)N1C[C@@H]1N[C@@H]12 [MITOMYCIN] |  | 24 |  |  |  | 0.2 | 3.2 | 132 |  |  |
| CO[C@@]12C(COC(N)=O)C3=C(C(=O)C(C)=C(NCCNCCO)C3=O)N1CC1NC12 (stereo partly drawn) | 133 | 1 | 156 | 12.8 | -0.57 | 12.8 |  |  |  |  |
| CO[C@@]12C(COC(N)=O)C3=C(C(=O)C(C)=C(NCc4ccccn4)C3=O)N1CC1NC12 (stereo partly drawn) | 233 | 16 | 272 | 25.6 | -0.09 | 1.6 |  |  |  |  |
| CO[C@@]12C(COC(N)=O)C3=C(C(=O)C(C)=C(NCCCCN=C(N)N)C3=O)N1CC1NC12 (stereo partly drawn) | 156 | 16 | 263 | 25.6 |  | 1.6 |  |  |  |  |
| COC(=O)C(CCSC)NC1=C(C)C(=O)C2=C(C1=O)C(COC(N)=O)[C@@]1(OC)C3NC3CN21 (stereo partly drawn) | 131 |  | 250 | 6.4 |  | 3.2 |  |  |  |  |
| CO[C@@]12C(COC(N)=O)C3=C(C(=O)C(C)=C(NCCNCCN)C3=O)N1CC1NC12 (stereo partly drawn) | 100 |  | 178 |  | -1.14 |  |  |  |  |  |
| CO[C@@]12C(COC(N)=O)C3=C(C(=O)C(C)=C(NCCc4c[nH]cn4)C3=O)N1CC1NC12 (stereo partly drawn) | 163 | 16 | 213 | 25.6 | -0.19 | 1.6 |  |  |  |  |
| CO[C@@]12C(COC(N)=O)C3=C(C(=O)C(C)=C(NC(C)C(=O)O)C3=O)N1CC1NC12 (stereo partly drawn) | 109 |  | 132 | 12.8 |  |  |  |  |  |  |
| CCOC(=O)C(CO)NC1=C(C)C(=O)C2=C(C1=O)C(COC(N)=O)[C@@]1(OC)C3NC3CN21 (stereo partly drawn) | 156 |  | 194 | 25.6 |  | 3.2 |  |  |  |  |
| CO[C@@]12C(COC(N)=O)C3=C(C(=O)C(C)=C(NCCOCCO)C3=O)N1CC1NC12 (stereo partly drawn) | 181 | 64 | 213 | 25.6 | -0.71 | 0.4 |  |  |  |  |
| CO[C@@]12C(COC(N)=O)C3=C(C(=O)C(C)=C(NCCc4ccccn4)C3=O)N1CC1NC12 (stereo partly drawn) | >375 | 128 |  | 25.6 | -0.09 | 0.2 |  |  | 319 |  |
| CO[C@@]12C(COC(N)=O)C3=C(C(=O)C(C)=C(NC(CCN=C(N)N)C(=O)O)C3=O)N1CC1NC12 (stereo partly drawn) | 138 |  | 263 | 25.6 |  | 6.4 |  |  |  |  |
| CO[C@@]12C(COC(N)=O)C3=C(C(=O)C(C)=C(N(C)CCc4ccccn4)C3=O)N1CC1NC12 (stereo partly drawn) | 300 | > 64 | 319 | 12.8 | 0.37 | < 0.2 |  |  |  |  |
| CO[C@@]12C(COC(N)=O)C3=C(C(=O)C(C)=C(NCCC(N)C(=O)O)C3=O)N1CC1NC12 (stereo partly drawn) | 139 |  | 206 | 25.6 |  | 6.4 |  |  |  |  |
| CO[C@@]12C(COC(N)=O)C3=C(C(=O)C(C)=C(NCC(O)CN)C3=O)N1CC1NC12 (stereo partly drawn) | 122 |  | >344 | 12.8 |  | 12.8 |  |  |  |  |
| CO[C@@]12C(COC(N)=O)C3=C(C(=O)C(C)=C(NCCc4ccncc4)C3=O)N1CC1NC12 (stereo partly drawn) |  | 8 | 233 | 25.6 | 0.31 | 3.2 |  |  |  | 167 |
| CO[C@@]12C(COC(N)=O)C3=C(C(=O)C(C)=C(NCC(O)CO)C3=O)N1CC1NC12 (stereo partly drawn) | 175 | 4 | 205 | 25.6 |  | 6.4 |  |  |  |  |
